Assay results as given in ChEMBL document CHEMBL4689842, “EUbOPEN Chemogenomics Library wave 1” (2021).

Tested on: HEK-293T
Test: Multiplex assay against HEK293T;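 as to Population Tubulin-Different-Phenotype (%): share of the cells with healthy nuclei that show this phenotype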
Type: toxicity, cell-based
Settings: human
In short: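 Per cents of healthy-nucleus cells form the tubulin, mitochondrial-mass and membrane-permeability phenotype values. Live cells were stained at seeding with Hoechst33342, BioTracker Green Microtubule Cytoskeleton Dye, MitoTracker Red and Annexin V Alexa Fluor 680. After compound addition they were imaged on a CQ1 microscope at 37°C and 5% CO2, and CellPathfinder machine-learning gating split them into Hoechst high-intensity objects or normal cells, normal cells into healthy, pyknosed or fragmented nuclei, and pyknosed cells into mitotic or apoptotic.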

[1] = 12 h, 1 µM, compound concentration 1 uM, replicate 1
[2] = 12 h, 1 µM, compound concentration 1 uM, replicate 2
[3] = 12 h, 10 µM, compound concentration 10 uM, replicate 1
[4] = 12 h, 10 µM, compound concentration 10 uM, replicate 2
[5] = 24 h, 1 µM, compound concentration 1 uM, replicate 1
[6] = 24 h, 1 µM, compound concentration 1 uM, replicate 2
[7] = 24 h, 10 µM, compound concentration 10 uM, replicate 1
[8] = 24 h, 10 µM, compound concentration 10 uM, replicate 2
[9] = 48 h, 1 µM, compound concentration 1 uM, replicate 1
[10] = 48 h, 1 µM, compound concentration 1 uM, replicate 2
[11] = 48 h, 10 µM, compound concentration 10 uM, replicate 1
[12] = 48 h, 10 µM, compound concentration 10 uM, replicate 2

C=CC(=O)Nc1ccc2ncnc(Nc3ccc(OCc4cccc(F)c4)c(Cl)c3)c2c1.Cc1ccc(S(=O)(=O)O)cc1
Population Apoptotic (%) [1]: 52% | Population Fragmented Nuclei (%) [1]: 11% | Population Healthy Nuclei (%) [1]: 38% | Population Hoechst High Intensity Objects (%) [1]: 11% | Population Mitochondria Different-Phenotype (%) [1]: 75% | Population Mitotic Cells (%) [1]: 47% | Population Normal (%) [1]: 88% | Population Pyknosed Nuclei (%) [1]: 49% | Population Tubulin-Different-Phenotype (%) [1]: 39% | Total Cell Count [1]: 304 | Population Apoptotic (%) [2]: 11% | Population Fragmented Nuclei (%) [2]: 6% | Population Healthy Nuclei (%) [2]: 45% | Population Hoechst High Intensity Objects (%) [2]: 2% | Population Membrane Permeable-Phenotype (%) [2]: 5% | Population Mitochondria Different-Phenotype (%) [2]: 26% | Population Mitotic Cells (%) [2]: 88% | Population Normal (%) [2]: 97% | Population Pyknosed Nuclei (%) [2]: 47% | Population Tubulin-Different-Phenotype (%) [2]: 24% | Total Cell Count [2]: 226 | Population Apoptotic (%) [3]: 51% | Population Fragmented Nuclei (%) [3]: 10% | Population Healthy Nuclei (%) [3]: 38% | Population Hoechst High Intensity Objects (%) [3]: 12% | Population Membrane Permeable-Phenotype (%) [3]: 2% | Population Mitochondria Different-Phenotype (%) [3]: 82% | Population Mitotic Cells (%) [3]: 48% | Population Normal (%) [3]: 87% | Population Pyknosed Nuclei (%) [3]: 51% | Population Tubulin-Different-Phenotype (%) [3]: 44% | Total Cell Count [3]: 267 | Population Apoptotic (%) [4]: 49% | Population Fragmented Nuclei (%) [4]: 22% | Population Healthy Nuclei (%) [4]: 21% | Population Hoechst High Intensity Objects (%) [4]: 8% | Population Membrane Permeable-Phenotype (%) [4]: 0% | Population Mitochondria Different-Phenotype (%) [4]: 27% | Population Mitotic Cells (%) [4]: 50% | Population Normal (%) [4]: 91% | Population Pyknosed Nuclei (%) [4]: 56% | Population Tubulin-Different-Phenotype (%) [4]: 27% | Total Cell Count [4]: 184 | Population Apoptotic (%) [5]: 45% | Population Fragmented Nuclei (%) [5]: 11% | Population Healthy Nuclei (%) [5]: 41% | Population Hoechst High Intensity Objects (%) [5]: 15% | Population Membrane Permeable-Phenotype (%) [5]: 3% | Population Mitochondria Different-Phenotype (%) [5]: 61% | Population Mitotic Cells (%) [5]: 54% | Population Normal (%) [5]: 84% | Population Pyknosed Nuclei (%) [5]: 47% | Population Tubulin-Different-Phenotype (%) [5]: 39% | Total Cell Count [5]: 351 | Population Apoptotic (%) [6]: 16% | Population Fragmented Nuclei (%) [6]: 7% | Population Healthy Nuclei (%) [6]: 63% | Population Hoechst High Intensity Objects (%) [6]: 2% | Population Membrane Permeable-Phenotype (%) [6]: 10% | Population Mitochondria Different-Phenotype (%) [6]: 19% | Population Mitotic Cells (%) [6]: 83% | Population Normal (%) [6]: 97% | Population Pyknosed Nuclei (%) [6]: 28% | Population Tubulin-Different-Phenotype (%) [6]: 30% | Total Cell Count [6]: 279 | Population Apoptotic (%) [7]: 56% | Population Fragmented Nuclei (%) [7]: 11% | Population Healthy Nuclei (%) [7]: 41% | Population Hoechst High Intensity Objects (%) [7]: 16% | Population Mitochondria Different-Phenotype (%) [7]: 78% | Population Mitotic Cells (%) [7]: 43% | Population Normal (%) [7]: 83% | Population Pyknosed Nuclei (%) [7]: 47% | Population Tubulin-Different-Phenotype (%) [7]: 48% | Total Cell Count [7]: 262 | Population Apoptotic (%) [8]: 48% | Population Fragmented Nuclei (%) [8]: 17% | Population Healthy Nuclei (%) [8]: 30% | Population Hoechst High Intensity Objects (%) [8]: 9% | Population Membrane Permeable-Phenotype (%) [8]: 2% | Population Mitochondria Different-Phenotype (%) [8]: 50% | Population Mitotic Cells (%) [8]: 51% | Population Normal (%) [8]: 90% | Population Pyknosed Nuclei (%) [8]: 52% | Population Tubulin-Different-Phenotype (%) [8]: 45% | Total Cell Count [8]: 161 | Population Apoptotic (%) [9]: 44% | Population Fragmented Nuclei (%) [9]: 15% | Population Healthy Nuclei (%) [9]: 47% | Population Hoechst High Intensity Objects (%) [9]: 13% | Population Membrane Permeable-Phenotype (%) [9]: 4% | Population Mitochondria Different-Phenotype (%) [9]: 32% | Population Mitotic Cells (%) [9]: 55% | Population Normal (%) [9]: 86% | Population Pyknosed Nuclei (%) [9]: 37% | Population Tubulin-Different-Phenotype (%) [9]: 32% | Total Cell Count [9]: 430 | Population Apoptotic (%) [10]: 4% | Population Fragmented Nuclei (%) [10]: 6% | Population Healthy Nuclei (%) [10]: 83% | Population Hoechst High Intensity Objects (%) [10]: 2% | Population Membrane Permeable-Phenotype (%) [10]: 11% | Population Mitochondria Different-Phenotype (%) [10]: 4% | Population Mitotic Cells (%) [10]: 96% | Population Normal (%) [10]: 97% | Population Pyknosed Nuclei (%) [10]: 10% | Population Tubulin-Different-Phenotype (%) [10]: 23% | Total Cell Count [10]: 512 | Population Apoptotic (%) [11]: 51% | Population Fragmented Nuclei (%) [11]: 16% | Population Healthy Nuclei (%) [11]: 48% | Population Hoechst High Intensity Objects (%) [11]: 12% | Population Membrane Permeable-Phenotype (%) [11]: 5% | Population Mitochondria Different-Phenotype (%) [11]: 46% | Population Mitotic Cells (%) [11]: 48% | Population Normal (%) [11]: 87% | Population Pyknosed Nuclei (%) [11]: 35% | Population Tubulin-Different-Phenotype (%) [11]: 38% | Total Cell Count [11]: 339 | Population Apoptotic (%) [12]: 60% | Population Fragmented Nuclei (%) [12]: 13% | Population Healthy Nuclei (%) [12]: 53% | Population Hoechst High Intensity Objects (%) [12]: 10% | Population Membrane Permeable-Phenotype (%) [12]: 8% | Population Mitochondria Different-Phenotype (%) [12]: 22% | Population Mitotic Cells (%) [12]: 40% | Population Normal (%) [12]: 89% | Population Pyknosed Nuclei (%) [12]: 32% | Population Tubulin-Different-Phenotype (%) [12]: 46% | Total Cell Count [12]: 187
